Sampled rows, rich in hits. Any-hit rate of the full collection: about 4.6%.
TAAR1 ag: agonists of human TAAR1 | Q96RJ0 | CHO RD-HGA16 TAAR1, Fluo-8 calcium fluorescence; vehicle wells 0%, saturating PEA agonist 100% | activation, % at 3 µM | hit rate 0.99% among 360,000 | AID 624467;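 active means activation above the mean activation of all test compounds in the run plus 3 SD, cut at about 38% in these data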
Target sequence (Q96RJ0 whole entry, looked up): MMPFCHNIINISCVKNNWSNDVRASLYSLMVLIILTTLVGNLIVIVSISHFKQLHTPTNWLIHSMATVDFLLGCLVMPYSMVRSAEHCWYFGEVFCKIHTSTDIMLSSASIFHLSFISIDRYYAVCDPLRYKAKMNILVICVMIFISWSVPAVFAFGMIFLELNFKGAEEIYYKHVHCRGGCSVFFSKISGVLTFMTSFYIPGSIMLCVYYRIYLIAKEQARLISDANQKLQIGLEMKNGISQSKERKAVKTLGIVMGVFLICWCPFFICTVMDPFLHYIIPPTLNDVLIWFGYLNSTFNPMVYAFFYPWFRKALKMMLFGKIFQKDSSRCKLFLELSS
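test system = CHO RD-HGA16 cells carrying human TAAR1 plus Gα16 | schedule = 17-24 h seeding, 75 min 37 °C dye, 30 min RT | compound dosing = 3 µM single concentration | control set = DMSO and PEA EC100 | replicates = n 1 | signal = Fluo-8 fluorescence, 5 s baseline then 140 s kinetic read | measure = percent activation vs PEA EC100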
GPR7 antag: blocks human GPR7 receptor signaling | P48145 | GPR7-expressing cells, fluorescence antagonist assay | inhibition, % at 4.4 µM | hit rate 1.1% among 290,000; in the data active means inhibition above about 16%, passing the limit was not always enough;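 further: cells stimulated with the agonist NPW; 0% = agonist with vehicle and 100% = vehicle without agonist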
Target sequence (P48145 whole entry, looked up): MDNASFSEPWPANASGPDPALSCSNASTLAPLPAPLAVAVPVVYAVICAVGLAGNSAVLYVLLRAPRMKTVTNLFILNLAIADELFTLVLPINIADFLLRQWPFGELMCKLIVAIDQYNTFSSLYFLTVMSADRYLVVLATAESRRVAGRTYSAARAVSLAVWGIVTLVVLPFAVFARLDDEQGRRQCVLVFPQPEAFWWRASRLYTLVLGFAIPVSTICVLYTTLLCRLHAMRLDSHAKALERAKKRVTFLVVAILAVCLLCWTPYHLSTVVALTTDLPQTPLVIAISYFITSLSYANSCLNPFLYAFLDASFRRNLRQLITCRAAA
TAAR1 antagonist: human TAAR1 antagonism | inhibition, % at 3 µM | Q96RJ0 | hit rate 1.5% among 360,000 | CHO RD-HGA16 TAAR1, Fluo-8 calcium fluorescence, antagonist;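 active means inhibition above a per-plate cutoff, the mean inhibition of test compounds on that plate plus 3 SD, cut at about 49% in these data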;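 further: 0% = DMSO plus EC80 beta-PEA response and 100% = DMSO alone without agonist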
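Test system: hTAAR1-expressing CHO RD-HGA16 cells, Gα16-coupled; Probe or stimulus: EC80 β-phenethylamine stimulus; Compound dosing: single nominal final test compound concentration of 3 µM; Timing: 140 s kinetic read after compound, 140 s after agonist; Signal: Fluo-8 calcium-sensitive fluorescence; Measure: % inhibition of agonist calcium response; Controls: DMSO and EC80 PEA controls.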
OX1R antag-1: antagonists of human orexin 1 receptor | O43613 | CHO/OX1R cells, Fluo-8 calcium fluorescence, orexin A | inhibition, % at 5 µM | hit rate 0.43% among 330,000 | AID 434989;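 active means inhibition above its plate's threshold, mean inhibition of all tested compounds on the plate plus 3 SD, cut at about 37% in these data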;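 further: 0% = orexin A challenge wells and 100% = SB-334867-A antagonist wells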
CHO parental Ca: counter-screen for OX1R antagonists: effect in parental CHO cells; hit rate 0.63% among 330,000; parental CHO-K1, ATP-induced calcium, Fluo-8 fluorescence; inhibition, % at 5.6 µM;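 active means inhibition above that plate's mean sample inhibition plus 3 SD, cut at about 26% in these data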;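 further: 0% = ATP-challenged DMSO wells and 100% = DMSO wells without ATP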
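Assay system – parental CHO cells · Reagent – ATP stimulus · Detection – intracellular calcium via Fluo-8 no-wash fluorescent dye · Evaluation – percent inhibition of ATP-evoked calcium rise, normalized to controls · Controls – ATP wells versus no-ATP DMSO wells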
OX1R antag-2: blocks the human orexin 1 receptor | hit rate 1.8% among 330,000 | inhibition, % at 6.6 µM | AID 485270 | OX1R-expressing cells, FRET antagonist read-out; in the data active means inhibition mostly above about 38%, no sharp cut-off; inactive means mostly below about 40%;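 further: 0% = agonist challenge alone and 100% = reference antagonist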
An asterisk follows results filed as active; · = not tested or not shown.

SMILES | TAAR1 ag | GPR7 antag | TAAR1 antagonist | OX1R antag-1 | CHO parental Ca | OX1R antag-2
O=C(CN1C(=O)c2ccc([N+](=O)[O-])cc2C1=O)Nc1nccs1 | 5 | 3 | -15 | -8 | -13 | 22
O=C(Nc1ccc(Cl)cc1)c1nc[nH]c1C(=O)NCCCCNC(=O)c1[nH]cnc1C(=O)Nc1ccc(Cl)cc1 | 13 | · | 52* | -10 | 13 | 6
Cc1ccc(/C=C2\CCC3=C2OC(N)=C(C#N)C3c2ccc(C)cc2)cc1 (stereo unspecified) | · | 2 | · | 48* | 41* | 3
Cn1c(CSCc2ccc(Cl)c(Cl)c2)nnc1SCC(=O)Nc1nccs1 | 40* | 10 | 62* | 1 | -7 | 33
CCC(CO)[n+]1c(C)cc(/C=C2\Sc3ccccc3N2Cc2ccccc2)cc1C (stereo unspecified) | 5 | 0 | 6 | 17 | 41* | 15
CC(C)[C@@H]1Cc2[nH]c(=O)[nH]c(=O)c2[C@H](c2ccc(F)cc2)O1 | 2 | · | -16 | · | · | ·
C[C@H](c1ccccc1)N1C[C@H](COCc2ccccc2)Oc2cc(N3CC[C@H](N(C)C)C3)ccc2S1(=O)=O | 10 | · | 14 | · | · | ·
O=C(OCC(=O)c1c[nH]c2ccccc12)c1ccc(F)c(S(=O)(=O)N2CCOCC2)c1 | 21 | · | -20 | · | · | ·
CC(=O)Nc1ccc([N+](=O)[O-])cn1 | 0 | 4 | 9 | -17 | -7 | 76*
O=C(CNS(=O)(=O)c1ccccc1)N1CCc2ccccc2C1 | -1 | -6 | 6 | -6 | 11 | -4
CCOC(=O)c1ccc(Nc2ncnc3ccccc23)cc1 | 6 | -9 | -24 | -6 | -9 | 19
O=C(NCc1ccco1)c1ccc2nc([C@@H]3O[C@H](CO)[C@H](O)[C@H](O)[C@H]3O)[nH]c2c1 | 4 | · | -20 | · | · | ·
COC(=O)[C@]12C[C@H](CC(=O)N3CCN(C(=O)c4ccco4)CC3)C(=O)N(Cc3ccc4c(c3)OCO4)C1=C[C@H](C(C)(C)C)O[C@@H]2C | 2 | · | -17 | · | · | ·
O=C(CSCc1cccc(Br)c1)N=Nc1c(O)[nH]c2ccccc12 | 2 | -7 | 12 | 5 | -16 | 51*
COC(=O)/C=C1\OC(c2ccccc2)c2ccccc21 (stereo unspecified) | 2 | · | -28 | · | · | ·
CCn1c(=O)c(C(=O)NNC(=O)c2ccccc2Cl)c(O)c2ccccc21 | 54* | 6 | 15 | -27 | -8 | 34
O=C(N[C@@H]1CC[C@@H](CCNS(=O)(=O)c2ccc(Cl)cc2)O[C@@H]1CO)c1cccnc1 | 2 | · | 16 | · | · | ·
COC(=O)C1=C(C)N(CC(C)C)C(=S)NC1c1cccc(Br)c1 (stereo unspecified) | 3 | · | 49 | · | · | ·
CCc1ccccc1NC(=O)CSc1nc(-c2ccccc2)nn1C(=O)c1cccc([N+](=O)[O-])c1 | · | -6 | · | -17 | -22 | 42*
C[C@@H]1CN(c2ccc(N3CCNC[C@@H]3C)cc2C#N)C[C@H](C)O1 | 2 | · | -28 | · | · | ·
O=C(OCn1ncc(Cl)c(Cl)c1=O)c1cccc(C(F)(F)F)c1 | · | 16 | · | 52* | 81* | 6
CCOC(=O)[C@]12CCC=C1N(Cc1ccc(Cl)cc1Cl)C(=O)[C@H](CC(=O)NCCc1ccccc1OC)C2 | 30 | · | 14 | · | · | ·
CC(=O)Nc1ccc(S(=O)(=O)NCCc2ccc(F)cc2)cc1 | 4 | -14 | 5 | -12 | -5 | 10
CC(c1ccco1)N(C(=O)c1ccccc1NS(=O)(=O)c1cccc([N+](=O)[O-])c1)c1ccccn1 (stereo unspecified) | · | -13 | · | -31 | 0 | 63*
COc1ccc(-c2n[nH]c(C)c2-c2cnn(-c3ccccc3)c2)c(O)c1C | 24 | -18 | 41 | -13 | -13 | 15
SMILES | TAAR1 ag | GPR7 antag | TAAR1 antagonist | OX1R antag-1 | CHO parental Ca | OX1R antag-2
COc1ccc(Cn2c(SCc3cc(C)ccc3C)nc3cc(OC)c(OC)cc3c2=N)cc1 | 32 | -7 | -25 | -10 | 6 | 10
CC(C)OCCCn1c(=NC(=O)c2ccncc2)c(C#N)cc2c(=O)n3ccccc3nc21 | 9 | -3 | 10 | -22 | -12 | 52*
Cc1ccc(-c2nc3c4ccccc4ccn3c2Cc2cccc(F)c2)cc1 | 3 | · | -9 | · | · | ·
Cc1cc(C)cc(-n2ccnc2SCC(=O)O)c1 | 3 | 30* | -10 | 4 | 2 | 15
O=C(Nc1cccc(C(F)(F)F)c1)c1cc(-c2ccc(F)cc2)on1 | 8 | -18 | 8 | -19 | 58* | 10
COc1cc(F)ccc1Oc1cccc2c1S(=O)(=O)N(C1CC1)C[C@@H](COCc1ccccc1)O2 | 0 | · | -3 | · | · | ·
COCCNC(=O)c1[nH]c(C(F)(F)F)nc1-c1ccccc1 | 0 | · | -13 | · | · | ·
COc1cccc(Nc2nc(C(N)Cc3ccccc3)cs2)n1 (stereo unspecified) | 52* | · | 29 | · | · | ·
CCC1(c2ccc(F)cc2)NC(=O)N(CC(=O)Nc2ccc(N3CCCCC3)cc2)C1=O (stereo unspecified) | 60* | · | 19 | -12 | 1 | -10
NNc1nc2c(Cl)ccc(Cl)c2s1 | 39* | -2 | 6 | 4 | 0 | 18
O=C(c1cc(-c2ccc(Br)cc2)nc2ccccc12)N1CCN(c2ccccc2O)CC1 | 4 | · | 55* | -29 | -20 | 1
COc1ccccc1NC(=O)C/C(N)=N/OCC(=O)Nc1cccc(Cl)c1 | 5 | · | 0 | 3 | -14 | 7
CCOc1ccc([C@@H]2CC=C(C(=O)O)[C@H](c3cccc(Cl)c3)N2S(=O)(=O)c2ccc(C)cc2)cc1 | 1 | · | 16 | -18 | 4 | 55*
O=C(C1=C[C@H](c2csc3ccccc23)C[C@H](OCCCCO)O1)N1CCN(Cc2ccc3c(c2)OCO3)CC1 | 24 | 1 | 60* | -23 | -13 | 12
CCOc1ccc(C(=O)CN2C(=O)NC3(CCCc4ccccc43)C2=O)cc1 (stereo unspecified) | 4 | · | 7 | · | · | ·
O=C(NCc1ccccn1)c1ccc([N+](=O)[O-])cc1 | 0 | 3 | 9 | -14 | -6 | 31
CCN(CC(=O)Nc1ccc(Br)cc1)C(=O)Cc1cccc(F)c1 | 3 | -3 | 5 | -9 | -20 | 49*
O=C(Nc1nc(-c2cccs2)cs1)c1ccco1 | -1 | -12 | -9 | -26 | -26 | 10
O=[N+]([O-])c1ccccc1S(=O)(=O)NCCSc1ccccc1 | 6 | -10 | -10 | -11 | -14 | 11
COc1ccc(CCN(Cc2ccccn2)C(=S)Nc2ccccc2Cl)cc1OC | 0 | 18 | -39 | -7 | -8 | 41*
CS(=O)(=O)O/N=C1\CCCCC1c1ccc([N+](=O)[O-])cc1[N+](=O)[O-] (stereo unspecified) | 0 | 4 | 5 | -3 | -4 | 49*
O=C(Nc1cc(S(=O)(=O)Nc2ccccc2Cl)ccc1O)c1cc2c(s1)CCCC2 | 4 | -14 | -8 | 0 | -7 | 51
